Compounds with a hit are over-represented: about 3.3% of the library has one in this group of screens.
DENV2 CPE = inhibitors of DENV2 cytopathic effect, primary screen, cell-based, plate reader, single concentration | DENV2-infected cells, cytopathic effect rescue | CPE inhibition, % at 9.99 µM | hit rate 1.7% among 350,000 | AID 651640, 2012; in the data active = CPE inhibition above about 20%, passing the limit was not always enough; inconclusive = no clear call, values can overlap the other calls; tested in BHK-21 cells;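 also: 0% = median of neutral control wells and 100% = median of positive control wells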
E-selectin induc = E-selectin induction in HUVECs, primary screen, imaging, HUVEC, immunofluorescence imaging, single point; activation, % at 7.58 µM; hit rate 0.37% among 260,000; P16581; AID 686992, 2013; normalized: neutral wells 0, TNF-alpha wells 100;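 active = mean E-selectin-positive cell signal at least 10% of the positive control, reached in at least 60% of replicates, without over 20% cell loss; inconclusive = no rule given, readout overlaps actives, possibly toxicity-flagged; inactive = the rest, including those meeting only one limit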
Target sequence (P16581 whole entry, looked up): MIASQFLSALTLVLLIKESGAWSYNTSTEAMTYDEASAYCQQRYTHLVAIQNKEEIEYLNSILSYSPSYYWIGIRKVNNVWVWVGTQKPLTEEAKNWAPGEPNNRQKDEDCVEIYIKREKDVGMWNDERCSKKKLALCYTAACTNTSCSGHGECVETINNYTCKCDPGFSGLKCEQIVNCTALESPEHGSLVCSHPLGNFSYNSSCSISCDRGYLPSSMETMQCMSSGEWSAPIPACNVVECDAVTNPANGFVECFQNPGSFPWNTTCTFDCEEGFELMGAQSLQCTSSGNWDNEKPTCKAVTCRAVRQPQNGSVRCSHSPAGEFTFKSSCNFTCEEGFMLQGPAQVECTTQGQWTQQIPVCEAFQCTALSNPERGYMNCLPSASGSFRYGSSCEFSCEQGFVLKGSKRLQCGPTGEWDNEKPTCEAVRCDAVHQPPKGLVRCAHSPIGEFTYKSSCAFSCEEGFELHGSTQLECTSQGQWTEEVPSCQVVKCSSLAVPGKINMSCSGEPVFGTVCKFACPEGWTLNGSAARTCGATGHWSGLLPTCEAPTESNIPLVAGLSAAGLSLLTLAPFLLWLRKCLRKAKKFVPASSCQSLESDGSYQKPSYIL
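Material: HUVEC primary endothelial cells; Amount: 3,000 cells per well; Dosing: single concentration; Medium: EGM-2 growth medium on 0.1% gelatin-coated wells; Read-out basis: percent E-selectin-positive cells; Signal: immunofluorescence imaging; Control set: TNF-alpha, DMSO.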
C2C12 statin = suppressors of statin myotoxicity in C2C12 myotubes, primary screen, cell-based, single point, plate reader | C2C12 myotubes + simvastatin, ATP luminescence, 48 h; scaled: DMSO 0, geranylgeraniol control 100 | rescue of ATP level, % at 7.49 µM | hit rate 0.78% among 330,000;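 active = mean ATP rescue above about 67%, or every replicate alone reaching that limit, limit read from the data, passing the limit was not always enough; inconclusive = no clear call, values can overlap the other calls; inactive = mean under the limit and some replicate under it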;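 also: myotubes were challenged with 10 µM simvastatin during compound exposure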
PglD DTNB = C. jejuni PglD acetyltransferase inhibitors, primary screen, biochemical, DTNB colorimetric, single point; AID 602405, 2012; inhibition, % at 12.5 µM; hit rate 0.098% among 360,000; purified PglD enzyme, DTNB colorimetric CoA detection; in the data active = inhibition above about 16%, passing the limit was not always enough; inconclusive = no clear call, values can overlap the other calls
FGF22 binding = binders of human FGF22 protein, primary screen, FGF22 synaptogenesis inhibitor project, biophysical, thermal shift, single point. Fibroblast growth factor 22 (Homo sapiens), Q9HCT0. recombinant FGF22 thermal shift, SYPRO orange fluorescence; percent of sucrose octasulfate shift, DMSO zero. activity (Tm shift, normalised), % at 9.99 µM. hit rate 1.5% among 340,000. AID 651658, 2012;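 active = mean Tm shift, scaled 0 neutral to 100 positive control, at about 1.3% or above, every replicate too, limit read from the data; inconclusive = no clear call, values can overlap the other calls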
XiGFP reactiv = activators of inactive X chromosome reactivation, primary screen, imaging, XiGFP fibroblasts, GFP high-content imaging, set 2. XiGFP mouse fibroblasts, % GFP-positive cells imaging, 3 d; cells co-treated with 5-aza-dC sensitizer; scaled so ellipticine positive control = 100%. activation, % at 7.58 µM. hit rate 0.055% among 360,000. AID 743238, 2013;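 active = mean normalized replicate activation at least 10% and every replicate at or above 10%; inconclusive = only one of the two criteria met; inactive = mean below 10% and not all replicates reach 10%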;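 also: 0% = median of on-plate neutral control wells and 100% = ellipticine 6 µM median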
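System: 68-5-11 XiGFP fibroblast line | Buffer or medium: DMEM containing 5-aza-dC | Compound: Single point | Times: Compounds 3 days, fix/stain 15 min at room temperature | Benchmarks: Positive control ellipticine, 6 µM final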
Numbers without * were called inactive; ? = inconclusive; · = not tested or not shown.

SMILES	DENV2 CPE	E-selectin induc	C2C12 statin	PglD DTNB	FGF22 binding	XiGFP reactiv
CCC(=O)Nc1ccc2c(c1)OC[C@@H](C)N(C(=O)COC)C[C@H](C)[C@H](OC)CN(C)C2=O	16.1	0.0	1.8	-5.2	0.0	0.0
C[C@H](CO)N1C[C@H](C)[C@@H](CN(C)Cc2ccc(C(=O)O)cc2)Oc2c(NS(=O)(=O)c3ccccc3)cccc2C1=O	1.5	0.0	6.8	-3.0	0.0	0.4
CO/N=C/c1ccc(Oc2ccc(C)cc2)nc1	·	·	8.1	7.3	·	·
C[C@@H]1CN([C@@H](C)CO)C(=O)c2cc(NC(=O)Cn3cnnn3)ccc2O[C@@H]1CN(C)Cc1ccncc1	3.6	2.3	-9.8	-15.5	-0.2	0.0
CCOC(=O)C1CCN(S(=O)(=O)c2nc3nc(C)cc(C)n3n2)CC1	·	·	103.6*	4.1	·	·
C[C@H](CO)N1C[C@H](C)[C@@H](CN(C)S(=O)(=O)c2ccccc2)Oc2c(NC(=O)Nc3ccccc3)cccc2C1=O	-11.5	?	-11.2	3.8	0.1	0.1
O=C(N/C(=C/c1cccnc1)C(=O)N1CCOCC1)c1ccccc1	-2.1	-0.2	·	·	43.2*	0.2
CCc1nnc(NC(=O)c2oc3cc(C)c(C)cc3c2C)s1	·	·	·	·	·	0.2
COc1ccc(Cc2c(-c3ccccc3)nc3c(C)cc(Br)cn23)c(C)c1	-9.2	0.0	52.9	0.5	0.0	0.1
Fc1ccc(C(CNC(=S)NC2CCCCC2)N2CCOCC2)cc1 (stereo not given)	·	·	·	·	43.1*	0.0
COc1ccc(NC(=O)N(C)C[C@H]2Oc3ccc(NC(=O)Cc4ccccc4)cc3C(=O)N([C@H](C)CO)C[C@H]2C)cc1	·	0.0	-17.8	·	·	0.0
COC(=O)Cc1[nH]nc2c1C1(C(=O)N(Cc3ccccc3)c3ccccc31)C(C#N)=C(N)O2 (stereo not given)	·	·	5.5	2.4	·	·
COc1ccc(S(=O)(=O)N(C)C[C@@H]2Oc3ccc(NS(=O)(=O)c4c(C)noc4C)cc3C(=O)N([C@@H](C)CO)C[C@@H]2C)cc1	-0.4	4.6	-33.2	3.5	-0.3	-1.2
O=S(=O)(Nc1cccc2[nH]ncc12)c1cccs1	9.4	32.9*	1.2	-0.2	0.0	0.0
Cc1noc(C)c1S(=O)(=O)N(C)C[C@H]1Oc2ccc(NS(C)(=O)=O)cc2CC(=O)N([C@@H](C)CO)C[C@H]1C	·	27.8*	-15.8	-4.5	0.7	0.0
CC1CC(C)(C)NC(=S)N1CC(=O)NCc1ccc2c(c1)OCO2 (stereo not given)	5.1	0.8	·	·	43.0*	0.8
O=C(O)c1ccccc1C(=O)NCc1c(Cl)cccc1Sc1ccc(Cl)cc1	26.2*	0.3	13.6	3.8	0.0	0.1
Cc1ccc(-c2cc3ccccc3nc2N2CCOCC2)cc1	-4.0	·	·	·	0.2	0.1
COc1ccccc1NC(=O)N1CCN(c2cccc(C(F)(F)F)c2)CC1	·	·	123.3*	-4.0	·	·
Cc1ccc2c(c1)c1nnc(SCC(=O)Nc3cccc(Cl)c3C)nc1n2CC(=O)O	1.0	·	·	·	1.7*	0.0
C[C@H](NC(=O)[C@H]1[C@H](CO)[C@H]2Cn3c(ccc(C4=CCCC4)c3=O)[C@@H]1N2C(=O)C1CC1)c1ccccc1	10.0	-0.1	·	·	·	0.1
N#C[C@@H]1[C@H](c2ccc(C3=CCCCC3)cc2)[C@H](CO)N1S(=O)(=O)c1ccccc1	2.9	1.1	-12.4	-1.7	-0.3	0.0
Nc1nnnn1NCc1cccc(OCc2ccccc2)c1	·	·	104.2*	-1.3	·	·
Cc1cc(C(=O)N2CCN(C/C=C/c3ccccc3)CC2)no1	·	·	4.8	-3.2	·	·
O=C(CN(CC1CCCO1)C(=O)CNS(=O)(=O)c1ccccc1)NCc1ccco1 (stereo not given)	·	·	·	·	43.0*	0.0
SMILES	DENV2 CPE	E-selectin induc	C2C12 statin	PglD DTNB	FGF22 binding	XiGFP reactiv
CC#CCOCC1CN(C)C(=O)O1 (stereo not given)	-6.0	-0.1	3.2	4.0	43.0*	0.2
CO[C@@H]1CN(C)C(=O)c2ccc(NC(=O)c3cc(C)on3)cc2OC[C@H](C)N(C(=O)C2CC2)C[C@H]1C	32.4*	0.0	7.7	-1.4	-0.1	-0.1
COc1ccc(-c2ccnc3ncnn23)cc1	-7.4	·	·	·	42.9*	0.0
COc1ccccc1N1CCN(C(=O)c2cc(S(=O)(=O)N3CCCCC3)ccc2C)CC1	34.1*	0.0	2.3	1.0	-0.3	0.1
COc1ccc(S(=O)(=O)Nc2ccc3c(c2)C(=O)N([C@@H](C)CO)C[C@H](C)[C@H](CN(C)S(=O)(=O)c2ccc(OC)cc2)OCCCC[C@H](C)O3)cc1	-12.8	0.2	·	-3.3	15.3*	0.2
O=C(C[C@@H]1CC[C@@H]2[C@H](COC[C@H](O)CN2S(=O)(=O)c2ccccc2)O1)N[C@@H]1CCN(Cc2ccccc2)C1	3.4	-0.1	-9.1	5.2	·	0.2
COc1ccccc1-c1ccc([C@@H]2[C@@H](C#N)N(C(=O)NC(C)C)[C@@H]2CO)cc1	?	0.2	-13.6	3.4	0.1	0.2
COc1ccc(CN(C)C[C@H]2OCCCC[C@@H](C)Oc3ccc(NC(=O)Nc4ccccc4)cc3C(=O)N([C@@H](C)CO)C[C@@H]2C)cc1	-7.8	-0.1	·	2.4	-0.3	0.4
CC(C)NC(=O)N(C)C[C@@H]1Oc2c(NC(=O)c3ccc(-c4nccs4)cc3)cccc2C(=O)N([C@H](C)CO)C[C@H]1C	3.0	90.7*	·	1.2	0.3	0.0
Cc1noc(C)c1S(=O)(=O)N(C)C[C@H]1Oc2ccc(NC(=O)Nc3ccc(F)cc3)cc2CC(=O)N([C@@H](C)CO)C[C@H]1C	5.7	-3.1	-19.4	5.1	-0.4	0.0
O=C(Nc1cc(F)ccc1F)N1CC(=O)N2[C@H](CO)[C@@H](c3ccc(-c4ccccc4)cc3)[C@H]2C1	?	-0.3	·	·	·	0.2
COc1ccc(C(=O)/C=C/C(=O)N(Cc2ccccc2)C(C(=O)NC2CCCCC2)c2ccncc2)c(O)c1 (stereo not given)	40.8*	·	·	2.4	0.2	0.0
CC(=O)Nc1cccc(C(=O)OC(C)C(=O)NC(=O)NC2CCCCC2)c1 (stereo not given)	23.2*	8.2	-3.2	-0.8	-0.2	0.2
CC(C)Cc1nnc(NC(=O)Cc2cccs2)s1	-2.9	·	-2.8	·	43.2*	0.0
COc1ccc(NC(=O)N2CC3(C2)CN(C(=O)CN2CCOCC2)[C@@H](CO)c2[nH]c4cc(OC)ccc4c23)cc1	-4.7	0.3	·	·	0.0	0.3
